Active and inactive are the calls of the source. The calls are words filed in the database; no cut-off is given here.
Legend:
Rattus norvegicus [1] = test: Neurotoxicity in rat assessed as neurological deficit at 30 mg/kg, po after 0.5 hrs […]; type: toxicity, organism-based; parameters: dose 30 mg/kg, route oral; conditions: in vivo
Outline: (§1)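 Rats given the compound, suspended in 0.5% methylcellulose, by the stated route and dose. Neurological deficit was recorded at the listed times as ataxia and loss of placing response and muscle tone. Reported as number of rats showing toxicity/number tested.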

Rattus norvegicus [2] = test: Neurotoxicity in rat assessed as neurological deficit at 30 mg/kg, po after 1 hr […]; type: toxicity, organism-based; parameters: dose 30 mg/kg, route oral; conditions: in vivo; outline: as §1
Mus musculus [3] = test: Anticonvulsant activity in mouse assessed as protection against maximal electric shock-induced seizures at 70 mg/kg, ip after 2 hrs; type: functional, organism-based; parameters: dose 70 mg/kg
Outline: (§2)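 Time-to-peak-effect assay: MES protection read at 0.25–4 h after dosing. Mice ip (60–130 mg/kg), rats po (15 or 30 mg/kg) or ip (30 mg/kg). Groups of 4–8; result is protected/tested.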

Mus musculus [4] = test: Anticonvulsant activity in mouse assessed as protection against maximal electric shock-induced seizures at 90 mg/kg, ip after 0.25 hrs; type: functional, organism-based; parameters: dose 90 mg/kg; outline: as §2
Mus musculus [5] = test: Anticonvulsant activity in mouse assessed as protection against maximal electric shock-induced seizures at 70 mg/kg, ip after 0.5 hrs; type: functional, organism-based; parameters: dose 70 mg/kg; outline: as §2
Mus musculus [6] = test: Neurotoxicity in mouse assessed as inability to maintain equilibrium on rotarod at 100 mg/kg, ip after 0.5 hrs by rotarod test; type: toxicity, organism-based; parameters: dose 100 mg/kg, route intraperitoneal; conditions: in vivo
Outline: (§3)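 Drug given ip to mice as a suspension in 0.5% methylcellulose. At the stated time after dosing, each mouse was placed on a 1 inch knurled rod turning at 6 rpm. Neurotoxicity = inability to stay balanced at least 1 min in each of three trials. Scored as animals toxic/animals tested in small groups.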

Mus musculus [7] = test: Anticonvulsant activity in mouse assessed as protection against maximal electric shock-induced seizures at 300 mg/kg, ip after 4 hrs; type: functional, organism-based; parameters: dose 300 mg/kg
Outline: (§4)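 Phase I maximal electroshock screen in mice. Compound given ip as a suspension in 0.5% methylcellulose at 30, 100 or 300 mg/kg, tested at 30 min and 4 h. Small groups (1–8); result is number protected/number tested.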

Mus musculus [8] = test: Anticonvulsant activity in mouse assessed as protection against maximal electric shock-induced seizures at 90 mg/kg, ip after 0.5 hrs; type: functional, organism-based; parameters: dose 90 mg/kg; outline: as §2
Mus musculus [9] = test: Neurotoxicity in mouse assessed as inability to maintain equilibrium on rotarod at 100 mg/kg, ip after 4 hrs by rotarod test; type: toxicity, organism-based; parameters: dose 100 mg/kg, route intraperitoneal; conditions: in vivo; outline: as §3
Mus musculus [10] = test: Anticonvulsant activity against subcutaneous pentylenetetrazole-induced seizures in mouse at 30 mg/kg, ip after 0.5 hrs; type: functional, organism-based; parameters: dose 30 mg/kg
Outline: (§5)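 Phase I screen in mice. Compound given ip as a suspension in 0.5% methylcellulose, read at 30 min and 4 h. Pentylenetetrazole 85 mg/kg in 0.9% NaCl was injected sc into the posterior midline and animals watched ≥30 min. Protection meant no clonic spasm lasting ≥5 s. Groups of 1–8 animals; result is protected/tested.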

Mus musculus [11] = test: Anticonvulsant activity in mouse assessed as protection against maximal electric shock-induced seizures at 70 mg/kg, ip after 1 hr; type: functional, organism-based; parameters: dose 70 mg/kg; outline: as §2
Rattus norvegicus [12] = test: Neurotoxicity in rat assessed as neurological deficit at 30 mg/kg, po after 4 hrs by rotarod test; type: toxicity, organism-based; parameters: dose 30 mg/kg, route oral; conditions: in vivo; outline: as §1
Mus musculus [13] = test: Anticonvulsant activity in mouse assessed as protection against maximal electric shock-induced seizures at 90 mg/kg, ip after 4 hrs; type: functional, organism-based; parameters: dose 90 mg/kg; outline: as §2
Mus musculus [14] = test: Neurotoxicity in mouse assessed as inability to maintain equilibrium on rotarod at 300 mg/kg, ip after 0.5 hrs by rotarod test; type: toxicity, organism-based; parameters: dose 300 mg/kg, route intraperitoneal; conditions: in vivo; outline: as §3
Mus musculus [15] = test: Neurotoxicity in mouse assessed as inability to maintain equilibrium on rotarod at 30 mg/kg, ip after 4 hrs by rotarod test; type: toxicity, organism-based; parameters: dose 30 mg/kg, route intraperitoneal; conditions: in vivo; outline: as §3
[16] = Neurotoxicity in ip dosed mouse assessed as inability to maintain equilibrium on rotarod by rotarod test; type: toxicity, organism-based; conditions: in vivo
Outline: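 Mice dosed ip with a suspension in 0.5% methylcellulose, then placed on a 1 inch knurled plastic rod rotating at 6 rpm. Toxicity = failure to keep equilibrium for at least 1 min in each of three trials.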

Mus musculus [17] = test: Anticonvulsant activity in mouse assessed as protection against maximal electric shock-induced seizures at 30 mg/kg, ip after 4 hrs; type: functional, organism-based; parameters: dose 30 mg/kg; outline: as §4
Mus musculus [18] = test: Anticonvulsant activity in mouse assessed as protection against maximal electric shock-induced seizures at 100 mg/kg, ip after 4 hrs; type: functional, organism-based; parameters: dose 100 mg/kg; outline: as §4
Mus musculus [19] = test: Anticonvulsant activity in ip dosed mouse assessed as time to show peak effect of protection against maximal electric shock-induced seizures; type: functional; outline: as §2
Mus musculus [20] = test: Anticonvulsant activity in mouse assessed as protection against maximal electric shock-induced seizures at 90 mg/kg, ip after 1 hr; type: functional, organism-based; parameters: dose 90 mg/kg; outline: as §2
Mus musculus [21] = test: Anticonvulsant activity against subcutaneous pentylenetetrazole-induced seizures in mouse at 300 mg/kg, ip after 0.5 hrs; type: functional, organism-based; parameters: dose 300 mg/kg; outline: as §5
Rattus norvegicus [22] = test: Neurotoxicity in rat assessed as neurological deficit at 30 mg/kg, po after 2 hrs […]; type: toxicity, organism-based; parameters: dose 30 mg/kg, route oral; conditions: in vivo; outline: as §1
Mus musculus [23] = test: Anticonvulsant activity in ip dosed mouse assessed as protection against maximal electric shock-induced seizures; type: functional; conditions: Mus musculus, ip; read-out: ED50
Mus musculus [24] = test: Neurotoxicity in mouse assessed as inability to maintain equilibrium on rotarod at 90 mg/kg, ip after 24 hrs using rotarod test; type: toxicity, organism-based; parameters: dose 90 mg/kg, route intraperitoneal; conditions: in vivo; outline: as §3
Mus musculus [25] = test: Anticonvulsant activity in mouse assessed as protection against maximal electric shock-induced seizures at 60 mg/kg, ip after 0.25 hrs; type: functional, organism-based; parameters: dose 60 mg/kg; outline: as §2
Mus musculus [26] = test: Neurotoxicity in mouse assessed as inability to maintain equilibrium on rotarod at 30 mg/kg, ip after 0.5 hrs by rotarod test; type: toxicity, organism-based; parameters: dose 30 mg/kg, route intraperitoneal; conditions: in vivo; outline: as §3
Mus musculus [27] = test: Anticonvulsant activity against subcutaneous pentylenetetrazole-induced seizures in mouse at 300 mg/kg, ip after 4 hrs; type: functional, organism-based; parameters: dose 300 mg/kg; outline: as §5
Mus musculus [28] = test: Anticonvulsant activity in mouse assessed as protection against maximal electric shock-induced seizures at 300 mg/kg, ip after 0.5 hrs; type: functional, organism-based; parameters: dose 300 mg/kg; outline: as §4
Mus musculus [29] = test: Anticonvulsant activity in mouse assessed as protection against maximal electric shock-induced seizures at 30 mg/kg, ip after 0.5 hrs; type: functional, organism-based; parameters: dose 30 mg/kg; outline: as §4
Mus musculus [30] = test: Anticonvulsant activity against subcutaneous pentylenetetrazole-induced seizures in mouse at 100 mg/kg, ip after 4 hrs; type: functional, organism-based; parameters: dose 100 mg/kg; outline: as §5
Mus musculus [31] = species on record: Mus musculus; test: Protective index, ratio of TD50 for neurotoxicity in mouse to ED50 for inhibition of maximal electroshock-induced seizures in mouse; type: functional
Rattus norvegicus [32] = test: Neurotoxicity in rat assessed as neurological deficit at 30 mg/kg, po after 0.25 hrs […]; type: toxicity, organism-based; parameters: dose 30 mg/kg, route oral; conditions: in vivo; outline: as §1
Mus musculus [33] = test: Neurotoxicity in mouse assessed as inability to maintain equilibrium on rotarod at 300 mg/kg, ip after 4 hrs by rotarod test; type: toxicity, organism-based; parameters: dose 300 mg/kg, route intraperitoneal; conditions: in vivo; outline: as §3
Mus musculus [34] = test: Anticonvulsant activity against subcutaneous pentylenetetrazole-induced seizures in mouse at 30 mg/kg, ip after 4 hrs; type: functional, organism-based; parameters: dose 30 mg/kg; outline: as §5

SMILES: Cc1cccc(C)c1OCC(=O)N[C@H]1CCCC[C@@H]1O.O=C(O)C(O)C(O)C(=O)O
- Activity (Rattus norvegicus [1]): Non-toxic
- Activity (Rattus norvegicus [2]): Non-toxic
- Activity (Mus musculus [3]): inactive
- Activity (Mus musculus [4]): Active
- Activity (Mus musculus [5]): inactive
- Activity (Mus musculus [6]): Non-toxic
- Activity (Mus musculus [7]): inactive
- Activity (Mus musculus [8]): Active
- Activity (Mus musculus [9]): Non-toxic
- Activity (Mus musculus [10]): inactive
- Activity (Mus musculus [11]): inactive
- Activity (Rattus norvegicus [12]): Non-toxic
- Activity (Mus musculus [13]): inactive
- Activity (Mus musculus [14]): Non-toxic
- Activity (Mus musculus [15]): Non-toxic
- TD50 [16]: 68.7 mg/kg
- Activity (Mus musculus [17]): inactive
- Activity (Mus musculus [18]): inactive
- Time (Mus musculus [19]): 0.25 h
- Activity (Mus musculus [20]): inactive
- Activity (Mus musculus [21]): inactive
- Activity (Rattus norvegicus [22]): Non-toxic
- ED50 (Mus musculus [23]): 35.5 mg/kg
- Activity (Mus musculus [24]): Non-toxic
- Activity (Mus musculus [25]): Active
- Activity (Mus musculus [26]): Non-toxic
- Activity (Mus musculus [27]): inactive
- Activity (Mus musculus [28]): Active
- Activity (Mus musculus [29]): inactive
- Activity (Mus musculus [30]): inactive
- Ratio TD50/ED50 (Mus musculus [31]): 1.937
- Activity (Rattus norvegicus [32]): Non-toxic
- Activity (Mus musculus [33]): Non-toxic
- Activity (Mus musculus [34]): inactive
